Experimental data of several laboratories.
Lines come from different studies, so protocols differ.
Target: Myosin light chain kinase, smooth muscle (MYLK, Homo sapiens, UniProt Q15746)

SMILES | observed | mode | technique | cell line | concentration | quantity | value
CN(C)c1ncnc(-c2ccc3nc(Nc4cc(CN5CCN(C(=O)CC(F)(F)F)CC5)ccn4)[nH]c3c2)c1Cl | cell-free assay |  | competition with immobilised ligand |  | 1 µM | remaining binding | 68%
O=C1NC(=O)c2cc(Nc3ccc(F)cc3)c(Nc3ccc(F)cc3)cc21 | cell-free assay |  |  |  | 0.5 µM | remaining signal | 100%
CCN1CCN(Cc2ccc(NC(=O)c3ccc(C)c(Oc4ccnc5[nH]ccc45)c3)cc2C(F)(F)F)CC1 | target engagement in cells | inhibitor | chemoproteomics | Huh-7 | 1 µM | inhibition | -23.4%
Cc1nc(N2CC[C@@H](O)C2)ncc1-c1cc(C(F)(F)F)cc2[nH]ncc12 | binding |  | competition with immobilised ligand |  | 1 µM | remaining binding | 100%
COc1cc(Nc2cnc(C#N)c(O[C@H](C)CN(C)C)n2)ncc1-c1cnn(C)c1 | enzyme activity | inhibitor | radiometric |  | 10 µM | remaining activity | 103%
O=C1c2ccccc2-c2n[nH]c3cccc1c23 | enzyme activity | inhibitor |  |  | 0.5 µM | activity vs control | 48%
Cn1cncc1C1=CN(c2ncnc3[nH]cnc23)CCS1 | enzyme activity | inhibitor | radiometric |  | 2 µM | inhibition | 91.1%
Cn1nc(C(=O)NCc2ccc(C(=O)O)cc2)cc1-c1ccc2[nH]ccc2c1 | cell-free assay |  | competition with immobilised ligand |  | 0.1 µM | remaining binding | 62%
Cn1c2c(Cl)c(Cl)ccc2c2cc[nH]c(=O)c21 | thermal stability |  | DSF |  | 10 µM | ΔTm | 2.4 °C
Cn1c(=O)n(-c2ccc(C(C)(C)C#N)cc2)c2c3cc(-c4cnc5ccccc5c4)ccc3ncc21 | enzyme activity | inhibitor |  |  | 10 µM | remaining activity | 109%
CN1CC(Oc2cnc(C#N)cc2-c2ccn3nc(NC(=O)C4CC4)cc3c2)C1 | enzyme activity | inhibitor |  |  | 1 µM | inhibition | -19%
O=C1Nc2ccc(Cl)cc2C1=Cc1cc(Cl)c(O)c(Cl)c1 | cell-free assay |  |  |  | 0.5 µM | remaining signal | 62.3%
CCN(CC)c1ccc(C2=NNC(=O)CC2C)cc1[N+](=O)[O-] (centres unmarked) | enzyme activity | inhibitor |  |  | 10 µM | remaining activity | 90%
Cc1cnn2ncc(-c3ccnc(N(C)C)n3)c2c1 | binding |  |  |  | 1 µM | remaining binding | 99%
Cc1c(NC(=O)c2cc(C(N)=O)nc3cc(F)ccc23)c(C(F)(F)F)nn1Cc1ccc(C#N)cc1 | binding |  | competition with immobilised ligand |  | 1 µM | remaining binding | 65%
COc1cc(/C=C/C(=O)CC(=O)/C=C/c2ccc(O)c(OC)c2)ccc1O | enzyme activity | inhibitor |  |  | 1 µM | activity vs control | 70%
C[C@H](c1ccc(F)cc1)N(Cc1cccc(C(=O)O)c1)C(=O)c1cnc2ccccc2c1 | cell-free assay |  | competition with immobilised ligand |  | 1 µM | remaining binding | 76%
Cc1cc(NC(=O)c2cccc3cc(-c4cccc5[nH]nc(N)c45)ccc23)ccc1F | enzyme activity | inhibitor |  |  | 0.1 µM | activity vs control | 89%
Nc1nc(NC2CCCCC2)sc1C(=O)c1ccccc1 | enzyme activity | inhibitor |  |  | 10 µM | remaining activity | 44%
CC(C)(C)c1nc2c(s1)c1nc(N)ncc1c1ccc(NS(=O)(=O)c3c(F)cccc3F)c(F)c12 | enzyme activity | inhibitor | radiometric |  | 1 µM | remaining activity | 87%
CC(=O)Nc1c(C(C)=O)c(=O)n(C)c2nc(-c3ccc(Cl)cc3Cl)c(-c3ccc(Cl)cc3)cc12 | cell-free assay |  | competition with immobilised ligand |  | 1 µM | remaining binding | 100%
Cn1cnc(Br)c1C1=CN(c2ncnc3[nH]cnc23)CCS1 | enzyme activity | inhibitor | radiometric |  | 2 µM | inhibition | 93.4%
Nc1ncnc2occ(-c3ccc(NC(=O)Nc4cc(C(F)(F)F)ccc4F)cc3)c12 | enzyme activity | inhibitor |  |  | 20 µM | remaining activity | 42%
O=C(Nc1cnn(-c2csc(C(=O)NC3COC3)c2)c1)Nc1ccccc1Cl | enzyme activity | inhibitor |  |  | 5 µM | remaining activity | 97.5%
Oc1cccc(-c2nc(N3CCOCC3)c3oc4ncccc4c3n2)c1 | cell-free assay |  |  |  | 0.5 µM | remaining signal | 77.1%
COc1ccc2c(c1)O[C@@H](c1ccc(OC)c(OC)c1)C[C@H]2NC(=O)C1(c2ccc3c(c2)OC(F)(F)O3)CC1 | cell-free assay |  | competition with immobilised ligand |  | 1 µM | remaining binding | 85%
